Assay results: ChEMBL document CHEMBL4145471, “New 1,5 and 2,5-disubstituted tetrazoles-dependent activity towards surface barrier of Candida albicans” (Eur J Med Chem, 2018)
≈ marks a conversion by molar mass, not a printed value.

Legend:
Format in all cases: functional
Candida albicans [1] = assay: Antifungal activity against Candida albicans ATCC 90028 at 0.5 ug/ml after 18 hrs relative to control
Outline: (§1)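 Planktonic broth microdilution per M27-A3 in MOPS-buffered RPMI 1640 (pH 7.0), final inoculum 1.8×10^3 cells/mL, compounds 0.0313–16 µg/mL from 1600 µg/mL stocks in ethanol or DMSO. Incubated at 35°C without agitation; OD405 read at 18 and 48 h. % inhibition was derived from test, sterility (no inoculum) and solvent growth-control wells. Amphotericin B at 0.5 µg/mL served as the 100% control.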

Candida albicans [2] = assay: Antifungal activity against Candida albicans ATCC 90028 at 0.5 ug/ml after 48 hrs relative to control; outline: as §1
Candida albicans [3] = assay: Antifungal activity against Candida albicans ATCC 90028 after 72 hrs by M27-A3 microdilution method; conditions: ATCC 90028, 72 h
Candida albicans [4] = assay: Antifungal activity against Candida albicans ATCC 90028 after 72 hrs in presence of ergosterol by M27-A3 microdilution method; conditions: ATCC 90028, 72 h
Outline: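 Ergosterol-modified M27-A3 assay. Compounds at 512-1 µg/mL serially diluted in RPMI; the 10^3 CFU/mL inoculum is made in RPMI with ergosterol (dissolved in 10% DMSO/1% Tween 80, heated), giving 400 µg/mL ergosterol in the wells. Itraconazole and amphotericin B serve as controls. Plates at 35°C, read after 72 h. MIC is the lowest concentration without visible growth; triplicate on three days, geometric means.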

Candida albicans [5] = assay: Antifungal activity against Candida albicans ATCC 90028 after 48 hrs by M27-A3 microdilution method; conditions: ATCC 90028, 48 h
Candida albicans [6] = assay: Ratio of MIC for Candida albicans ATCC 90028 in presence of ergosterol to MIC for Candida albicans ATCC 90028 in absence of ergosterol
Outline: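 MICs per modified M27-A3 in RPMI with or without ergosterol (final 400 µg/mL, dissolved in 10% DMSO/1% Tween 80 with heating). Inoculum 10³ CFU/mL; tetrazoles and itraconazole tested at 512–1 µg/mL, amphotericin B at 125–0.24 µg/mL. Plates were incubated at 35°C and read at 72 h; MIC was the lowest concentration with no visible growth. Run in triplicate on three days, geometric means.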

Candida albicans [7] = assay: Antifungal activity against Candida albicans ATCC 90028 at 0.0625 ug/ml after 18 hrs relative to control
Candida albicans [8] = assay: Antifungal activity against Candida albicans ATCC 90028 at 8 ug/ml after 18 hrs relative to control; outline: as §1
Candida albicans [9] = assay: Antifungal activity against Candida albicans ATCC 90028 at 16 ug/ml after 18 hrs relative to control; outline: as §1
Candida albicans [10] = assay: Antifungal activity against Candida albicans ATCC 90028 at 8 ug/ml after 48 hrs relative to control; outline: as §1
Candida albicans [11] = assay: Antifungal activity against Candida albicans ATCC 90028 at 0.125 ug/ml after 48 hrs relative to control; outline: as §1
Candida albicans [12] = assay: Antifungal activity against Candida albicans ATCC 90028 at 0.0313 ug/ml after 18 hrs relative to control
Candida albicans [13] = assay: Antifungal activity against Candida albicans ATCC 90028 at 1 ug/ml after 48 hrs relative to control; outline: as §1
Candida albicans [14] = assay: Antifungal activity against Candida albicans ATCC 90028 at 0.125 ug/ml after 18 hrs relative to control; outline: as §1
Candida albicans [15] = assay: Antifungal activity against Candida albicans ATCC 90028 at 4 ug/ml after 48 hrs relative to control; outline: as §1
Candida albicans [16] = assay: Antifungal activity against Candida albicans ATCC 90028 at 1 ug/ml after 18 hrs relative to control; outline: as §1
Candida albicans [17] = assay: Antifungal activity against Candida albicans ATCC 90028 at 0.25 ug/ml after 48 hrs relative to control
Outline: (§2)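 Fluconazole (water stock, diluted in RPMI 1640) tested by CLSI M27-A3 broth microdilution against C. albicans ATCC 90028. Inoculum 1.8×10^3 cells/mL in RPMI 1640 buffered with MOPS, pH 7.0. Incubation at 35°C without agitation, read at 18 and 48 h. Growth by OD405 and visually; inhibition % calculated against solvent growth-control wells after subtracting sterility-control wells.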

Candida albicans [18] = assay: Antifungal activity against Candida albicans ATCC 90028 at 2 ug/ml after 48 hrs relative to control; outline: as §1
Candida albicans [19] = assay: Antifungal activity against Candida albicans ATCC 90028 at 0.25 ug/ml after 18 hrs relative to control; outline: as §2
Candida albicans [20] = assay: Fungicidal activity against Candida albicans ATCC 90028 at 16 ug/ml after 48 hrs by M27-A3 microdilution method
Outline: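 After 48 h at 35°C in M27-A3 microdilution plates (compound at 16 µg/mL), 50 µL aliquots from treated and solvent-control wells were diluted 10^4 in PBS and plated on drug-free Sabouraud dextrose agar, then incubated 48 h at 35°C. Reduction R = lg CFU/mL control − lg CFU/mL treated; R ≥ 3 defined as fungicidal.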

Candida albicans [21] = assay: Antifungal activity against Candida albicans ATCC 90028 at 2 ug/ml after 18 hrs relative to control; outline: as §1
Candida albicans [22] = assay: Antifungal activity against Candida albicans ATCC 90028 at 0.0625 ug/ml after 48 hrs relative to control; outline: as §1
Candida albicans [23] = assay: Antifungal activity against Candida albicans ATCC 90028 at 4 ug/ml after 18 hrs relative to control; outline: as §1
Candida albicans [24] = assay: Antifungal activity against Candida albicans ATCC 90028 at 0.0313 ug/ml after 48 hrs relative to control
Candida albicans [25] = assay: Antifungal activity against Candida albicans ATCC 90028 at 16 ug/ml after 48 hrs relative to control; outline: as §1

With C[C@@H]1[C@H](O)[C@@H](C)/C=C/C=C/C=C/C=C/C=C/C=C/C=C/[C@H](O[C@@H]2O[C@H](C)[C@@H](O)[C@H](N)[C@@H]2O)C[C@@H]2O[C@](O)(C[C@@H](O)C[C@@H](O)[C@H](O)CC[C@@H](O)C[C@@H](O)CC(=O)O[C@H]1C)C[C@H](O)[C@H]2C(=O)O [AMPHOTERICIN B] the Activity (Candida albicans [1]) was 100%, the Activity (Candida albicans [2]) was 100% and the MIC (Candida albicans [3]) was 0.03 µg/mL (≈ 0.0325 µM). The MIC (Candida albicans [4]) was 0.24 µg/mL.

Compound OC(Cn1cncn1)(Cn1cncn1)c1ccc(F)cc1F [FLUCONAZOLE] has an MIC (Candida albicans [5]) of 0.25 µg/mL (≈ 0.816 µM).

Compound CCC(C)n1ncn(-c2ccc(N3CCN(c4ccc(OCC5COC(Cn6cncn6)(c6ccc(Cl)cc6Cl)O5)cc4)CC3)cc2)c1=O (centres undefined) [ITRACONAZOLE] has a Ratio (Candida albicans [6]) of 2.

CCOC(=O)CCn1nnnc1-c1ccccc1Cl gave an Activity (Candida albicans [7]) of 99.98%, an Activity (Candida albicans [8]) of 99.99% and an Activity (Candida albicans [1]) of 97.11%. For the same compound, the Activity (Candida albicans [9]) was 99.55%, the Activity (Candida albicans [10]) was 99.17% and the Activity (Candida albicans [11]) was 99.24%. For the same compound, the Activity (Candida albicans [2]) was 99.06%, the Activity (Candida albicans [12]) was 99.33% and the Activity (Candida albicans [13]) was 99.17%. For the same compound, the Activity (Candida albicans [14]) was 99.93%, the Activity (Candida albicans [15]) was 99.25% and the Activity (Candida albicans [16]) was 87.68%. The Activity (Candida albicans [17]) was 99.02%, the Activity (Candida albicans [18]) was 99.07% and the Activity (Candida albicans [19]) was 99.78%. The Activity (Candida albicans [20]) was -0.01 log10CFU/ml, the Activity (Candida albicans [21]) was 92.75% and the Activity (Candida albicans [22]) was 99.19%. For the same compound, the Activity (Candida albicans [23]) was 99.9%, the Activity (Candida albicans [24]) was 99.2% and the Activity (Candida albicans [25]) was 99.28%.

With CCOC(=O)CCn1nnc(-c2ccc(C)cc2)n1 the Activity (Candida albicans [7]) was 99.51%, the Activity (Candida albicans [8]) was 99.61% and the Activity (Candida albicans [1]) was 99.07%. For the same compound, the Activity (Candida albicans [9]) was 99.98%, the Activity (Candida albicans [10]) was 99.14% and the Activity (Candida albicans [11]) was 98.72%. For the same compound, the Activity (Candida albicans [2]) was 99.16%, the Activity (Candida albicans [12]) was 99.31% and the Activity (Candida albicans [13]) was 96.34%. It also gave an Activity (Candida albicans [14]) of 99.76%, an Activity (Candida albicans [15]) of 98.95% and an Activity (Candida albicans [16]) of 45.15%. The Activity (Candida albicans [17]) was 98.95%, the Activity (Candida albicans [18]) was 98.95% and the Activity (Candida albicans [19]) was 98.38%. The Activity (Candida albicans [20]) was -0.23 log10CFU/ml, the Activity (Candida albicans [21]) was 98.19% and the Activity (Candida albicans [22]) was 98.79%. The Activity (Candida albicans [23]) was 98.99%, the Activity (Candida albicans [24]) was 98.81% and the Activity (Candida albicans [25]) was 99.37%.

Work on Clc1ccc(-c2nnn(CCCN3CCOCC3)n2)cc1 yielded an Activity (Candida albicans [7]) of 100%, an Activity (Candida albicans [8]) of 96.3% and an Activity (Candida albicans [1]) of 92.34%. For the same compound, the Activity (Candida albicans [9]) was 100%, the Activity (Candida albicans [10]) was 98.81% and the Activity (Candida albicans [11]) was 98.92%. For the same compound, the Activity (Candida albicans [2]) was 99.32%, the Activity (Candida albicans [12]) was 97.92% and the Activity (Candida albicans [13]) was 99.36%. For the same compound, the Activity (Candida albicans [14]) was 99.95%, the Activity (Candida albicans [15]) was 98.97% and the Activity (Candida albicans [16]) was 98.79%. It also gave an Activity (Candida albicans [17]) of 99.24%, an Activity (Candida albicans [18]) of 99.61% and an Activity (Candida albicans [19]) of 99.91%. It also gave an Activity (Candida albicans [20]) of 0.34 log10CFU/ml, an Activity (Candida albicans [21]) of 98.31% and an Activity (Candida albicans [22]) of 99.28%. It also gave an Activity (Candida albicans [23]) of 98.1%, an Activity (Candida albicans [24]) of 99.12% and an Activity (Candida albicans [25]) of 99.35%.
